In ChEMBL document CHEMBL1671683, “Activity of linezolid in an in vitro pharmacokinetic-pharmacodynamic model using different dosages and Staphylococcus aureus and Enterococcus faecalis strains with and without a hypermutator phenotype” (Antimicrob Agents Chemother, 2010):

Experiments:
[1] = test system: Enterococcus faecalis; experiment: ABBC (0 to 24 hrs) in Enterococcus faecalis ATCC 29212 in two-compartment pharmacokinetic/pharmacodynamic model at 600 mg, bid administered as 0.5 hr infusion for 2 days; type: functional
In short: (§1)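 Hollow-fibre two-compartment model in cation-adjusted, protein-free MH broth at 37°C. Human total-plasma linezolid profile simulated as 0.5-h infusion every 12 h for 48 h. Concentrated 18-h culture injected into the peripheral compartment 3 h before first sample, giving about 10^8 (E. faecalis) or 10^9 (S. aureus) CFU/ml. Viable counts by dilution plating over 0–24 h. Area indices calculated versus growth control curve. Duplicate runs.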

[2] = test system: Staphylococcus aureus; experiment: Bactericidal activity against 12 hrs peripheral compartment culture samples of Staphylococcus aureus RN4220 in two-compartment pharmacokinetic/pharmacodynamic model assessed as effect on bacterial count at 600 mg, bid administered as 0.5 hr infusion; type: functional
In short: (§2)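 An 18-h culture concentrated 50-fold was injected into the peripheral compartment 3 h pre-sampling (~10^8 CFU/ml E. faecalis, 10^9 S. aureus). Counts came from dilution plating (detection limit 2–3 log10 CFU/ml), expressed as Δlog CFU/ml from treatment start. Run in duplicate.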

[3] = in vivo; conditions: iv, 800 mg
[4] = test system: Staphylococcus aureus; experiment: Bactericidal activity against 2 hrs peripheral compartment culture samples of Staphylococcus aureus RN4220 MutS2 in two-compartment pharmacokinetic/pharmacodynamic model assessed as effect on bacterial count at 600 mg, bid administered as 0.5 hr infusion; type: functional; in short: as §2
[5] = AUC in two-compartment pharmacokinetic/pharmacodynamic model at 200 mg, bid administered as 0.5 hr infusion over 24 hrs; type: ADME; parameters: dose 200 mg, time < 24 hr; conditions: in vivo, iv
[6] = AUC in two-compartment pharmacokinetic/pharmacodynamic model at 200 mg, bid administered as 0.5 hrs infusion; type: ADME; conditions: iv
[7] = test system: Enterococcus faecalis; experiment: T>MIC in Enterococcus faecalis Ef1497 MutM3 in two-compartment pharmacokinetic/pharmacodynamic model at 600 mg, bid administered as 0.5 hr infusion for 2 days; type: functional
[8] = test system: Enterococcus faecalis; experiment: T>MIC in Enterococcus faecalis Ef1497 MutM3 in two-compartment pharmacokinetic/pharmacodynamic model at 200 mg, bid administered as 0.5 hr infusion for 2 days; type: functional
[9] = test system: Enterococcus faecalis; experiment: Bactericidal activity against 13 hrs peripheral compartment culture samples of Enterococcus faecalis ATCC 29212 in two-compartment pharmacokinetic/pharmacodynamic model assessed as effect on bacterial count at 600 mg, bid administered as 0.5 hr infusion; type: functional; in short: as §2
[10] = test system: Enterococcus faecalis; experiment: Bactericidal activity against 12 hrs peripheral compartment culture samples of Enterococcus faecalis Ef1497 MutM3 in two-compartment pharmacokinetic/pharmacodynamic model assessed as effect on bacterial count at 600 mg, bid administered as 0.5 hr infusion; type: functional
In short: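 Two-compartment hollow-fibre model in cation-adjusted, protein-free MH broth, 37°C. Linezolid given as simulated 0.5-h infusion twice daily. Inoculum grown 18 h, concentrated 50-fold and placed in the peripheral compartment 3 h before t0. Peripheral samples at set times counted by dilution plating. First 10-fold dilution not plated, limiting detection to 2–3 log10 CFU/ml. Δlog CFU/ml taken from t0 count. Duplicates.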

[11] = Residual concentration at the end of the administration interval in two-compartment pharmacokinetic/pharmacodynamic model at 200 mg, bid administered as 0.5 hrs infusion; type: ADME; conditions: iv, read-out: Drug uptake
[12] = Residual concentration at the end of the administration interval in two-compartment pharmacokinetic/pharmacodynamic model at 200 mg, bid administered as 0.5 hr infusion over 24 hrs; type: ADME; conditions: in vivo, iv
[13] = test system: Staphylococcus aureus subsp. aureus RN4220; experiment: AUBC (0 to 24 hrs) in Staphylococcus aureus RN4220MutS2 in two-compartment pharmacokinetic/pharmacodynamic model at 600 mg, bid administered as 0.5 hr infusion for 2 days; type: functional; in short: as §1
[14] = test system: Staphylococcus aureus subsp. aureus RN4220; experiment: T>MIC in Staphylococcus aureus RN4220 MutS2 in two-compartment pharmacokinetic/pharmacodynamic model at 600 mg, bid administered as 0.5 hr infusion for 2 days; type: functional
[15] = test system: Enterococcus faecalis; experiment: Bactericidal activity against 24 hrs peripheral compartment culture samples of Enterococcus faecalis Ef1497 in two-compartment pharmacokinetic/pharmacodynamic model assessed as effect on bacterial count at 600 mg, bid administered as 0.5 hr infusion; type: functional; in short: as §2
[16] = test system: Enterococcus faecalis; experiment: ABBC (0 to 24 hrs) in Enterococcus faecalis Ef1497 MutM3 in two-compartment pharmacokinetic/pharmacodynamic model at 600 mg, bid administered as 0.5 hr infusion for 2 days; type: functional; in short: as §1
[17] = test system: Enterococcus faecalis; experiment: T>MIC in Enterococcus faecalis ATCC 29212 in two-compartment pharmacokinetic/pharmacodynamic model at 200 mg, bid administered as 0.5 hr infusion for 2 days; type: functional
[18] = test system: Enterococcus faecalis; experiment: Bactericidal activity against 12.5 hrs peripheral compartment culture samples of Enterococcus faecalis Ef1497 in two-compartment pharmacokinetic/pharmacodynamic model assessed as effect on bacterial count at 800 mg, bid administered as 0.5 hr infusion; type: functional; in short: as §2
[19] = test system: Enterococcus faecalis; experiment: Bactericidal activity against 14 hrs peripheral compartment culture samples of Enterococcus faecalis Ef1497 in two-compartment pharmacokinetic/pharmacodynamic model assessed as effect on bacterial count at 600 mg, bid administered as 0.5 hr infusion; type: functional; in short: as §2
[20] = test system: Enterococcus faecalis; experiment: Bactericidal activity against 13 hrs peripheral compartment culture samples of Enterococcus faecalis Ef1497 MutM3 in two-compartment pharmacokinetic/pharmacodynamic model assessed as effect on bacterial count at 600 mg, bid administered as 0.5 hr infusion; type: functional; in short: as §2
[21] = test system: Enterococcus faecalis; experiment: Bactericidal activity against 13 hrs peripheral compartment culture samples of Enterococcus faecalis ATCC 29212 in two-compartment pharmacokinetic/pharmacodynamic model assessed as effect on bacterial count at 200 mg, bid administered as 0.5 hr infusion; type: functional; in short: as §2
[22] = test system: Enterococcus faecalis; experiment: Bactericidal activity against 12.5 hrs peripheral compartment culture samples of Enterococcus faecalis ATCC 29212 in two-compartment pharmacokinetic/pharmacodynamic model assessed as effect on bacterial count at 600 mg, bid administered as 0.5 hr infusion; type: functional; in short: as §2
[23] = test system: Staphylococcus aureus subsp. aureus RN4220; experiment: AUBC (0 to 24 hrs) in Staphylococcus aureus RN4220 in two-compartment pharmacokinetic/pharmacodynamic model at 600 mg, bid administered as 0.5 hr infusion for 2 days; type: functional; in short: as §1
[24] = Cmax in two-compartment pharmacokinetic/pharmacodynamic model at 600 mg, bid administered as 0.5 hr infusion over 24 hrs; type: ADME, organism-based; parameters: dose 600 mg; conditions: iv
[25] = test system: Staphylococcus aureus subsp. aureus RN4220; experiment: ABBC (0 to 24 hrs) in Staphylococcus aureus RN4220 MutS2 in two-compartment pharmacokinetic/pharmacodynamic model at 600 mg, bid administered as 0.5 hr infusion for 2 days; in short: as §1
[26] = in vitro; conditions: two-compartment pharmacokinetic/pharmacodynamic model, iv, 600 mg
[27] = Apparent volume of distribution in two-compartment pharmacokinetic/pharmacodynamic model at 200 mg, bid administered as 0.5 hr infusion over 24 hrs; type: ADME, organism-based; conditions: in vivo, iv
[28] = Tmax in two-compartment pharmacokinetic/pharmacodynamic model at 800 mg, bid administered as 0.5 hr infusion over 24 hrs; type: ADME, organism-based; conditions: iv
[29] = Volume of distribution at steady state in two-compartment pharmacokinetic/pharmacodynamic model at 800 mg, bid administered as 0.5 hr infusion over 24 hrs; type: ADME, organism-based; conditions: iv, read-out: Vdss

## CC(=O)NC[C@H]1CN(c2ccc(N3CCOCC3)c(F)c2)C(=O)O1 [LINEZOLID]
[1]
  ABBC: 1.32 log10CFU/ml.hr
[2]
  log10CFU/ml: -0.15
[3]
  half-life: 5.2 h
[4]
  log10CFU/ml: 0.02
[5]
  AUC at 24 h: 10100 ng·h/mL
[6]
  AUC at 0.5 h: 10100 ng·h/mL
[7]
  fT>MIC: 0%
[8]
  fT>MIC: 0%
[9]
  log10CFU/ml: 0.16
[10]
  log10CFU/ml: 0.19
[11]
  concentration at 0.5 h: 390 ng/mL
[12]
  Drug uptake: 0.31 µg/mL
[13]
  AUBC: 228.8 log10CFU/ml.hr
[14]
  fT>MIC: 66.6%
[15]
  log10CFU/ml: 0.35
[16]
  ABBC: -2.66 log10CFU/ml.hr
[17]
  fT>MIC: 8.08%
[18]
  log10CFU/ml: -0.03
[19]
  log10CFU/ml: 0.13
[20]
  log10CFU/ml: 0.25
[21]
  log10CFU/ml: 0.28
[22]
  log10CFU/ml: 0.1
[23]
  AUBC: 229.4 log10CFU/ml.hr
[24]
  Cmax: 14600 ng/mL
[25]
  ABBC: -2.27 log10CFU/ml.hr
[26]
  half-life at 0.5 h: 6.54 h
[27]
  Vd: 137 L
[28]
  Tmax: 0.5 h
[29]
  Vd: 89.3 L
